Results published in ChEMBL document CHEMBL1153444, “Discovery of dual inhibitors targeting both HIV-1 capsid and human cyclophilin A to inhibit the assembly and uncoating of the viral capsid” (Bioorg Med Chem, 2009).

Assays:
[1] = test system: Simian immunodeficiency virus; assay: Antiviral activity against SIV in human CEM cells assessed as inhibition of virus-induced cytopathogenicity at 10 uM; assay type: functional, CCRF-CEM; parameters: scale not given: the % may be the effect or the level left
[2] = test system: Simian immunodeficiency virus; assay: Antiviral activity against SIV in human CEM cells assessed as inhibition of virus-induced cytopathogenicity; assay type: functional, organism-based, CCRF-CEM; settings: ccrf-cem
Method in brief: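 SIV syncytium assay in CEM174 cells (2 × 10⁵ cells/ml) infected with 100 TCID₅₀ SIV per well alongside serial compound dilutions. Cultures were kept 5 days at 37 °C in humidified 5% CO₂, then giant-cell formation was scored microscopically. EC₅₀ is the concentration protecting cells from SIV cytopathogenicity by 50%.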

EC50 [2]: Not Active
Structure (SMILES): C/C=C/C[C@@H](C)[C@@H](O)[C@H]1C(=O)N[C@@H](CC)C(=O)N(C)CC(=O)N(C)[C@@H](CC(C)C)C(=O)N[C@@H](C(C)C)C(=O)N(C)[C@@H](CC(C)C)C(=O)N[C@@H](C)C(=O)N[C@H](C)C(=O)N(C)[C@@H](CC(C)C)C(=O)N(C)[C@@H](CC(C)C)C(=O)N(C)[C@@H](C(C)C)C(=O)N1C [CYCLOSPORINE]
Activity [1]: <10%
